Values joined by “and” are separate entries in the source; they are usually repeats but may differ in a detail not shown here. Equal values may be shown once.
System: HEK-293T
Assay: Multiplex assay against HEK293T
Assay type: toxicity, cell-based
Conditions: human
Procedure, shortened: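 Live cells were stained at seeding with Hoechst33342, BioTracker Green Microtubule Cytoskeleton Dye, MitoTracker Red and Annexin V Alexa Fluor 680. Following compound addition, they were imaged on a CQ1 microscope at 37°C and 5% CO2 and gated by CellPathfinder machine learning into Hoechst high-intensity objects or normal cells, with normal cells split into healthy, pyknosed or fragmented nuclei and pyknosed cells into mitotic or apoptotic. Tubulin, mitochondrial-mass and membrane-permeability phenotypes are per cents of healthy-nucleus cells.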

[1] = 12 h, 1 µM, compound concentration 1 uM
[2] = 12 h, 10 µM, compound concentration 10 uM
[3] = 24 h, 1 µM, compound concentration 1 uM
[4] = 24 h, 10 µM, compound concentration 10 uM
[5] = 48 h, 1 µM, compound concentration 1 uM
[6] = 48 h, 10 µM, compound concentration 10 uM

Cc1cc(C(C#N)c2ccc(Cl)cc2)c(Cl)cc1NC(=O)c1cc(I)cc(I)c1O (centres undefined) [CLOSANTEL]
Population Apoptotic (%) [1]: 6.57% and 5.41%
Population Fragmented Nuclei (%) [1]: 3.34% and 0.56%
Population Hoechst High Intensity Objects (%) [1]: 0%
Population Membrane Permeable-Phenotype (%) [1]: 1.66% and 0%
Population Mitotic Cells (%) [1]: 93.43% and 94.59%
Population Normal (%) [1]: 100%
Population Pyknosed Nuclei (%) [1]: 41.64% and 82.22%
Total Cell Count [1]: 329 and 180
Population Apoptotic (%) [2]: 9.49% and 11.94%
Population Fragmented Nuclei (%) [2]: 1.44% and 2.52%
Population Hoechst High Intensity Objects (%) [2]: 0.29% and 0%
Population Membrane Permeable-Phenotype (%) [2]: 0%
Population Mitotic Cells (%) [2]: 90.51% and 88.06%
Population Normal (%) [2]: 99.71% and 100%
Population Pyknosed Nuclei (%) [2]: 39.37% and 84.28%
Total Cell Count [2]: 349 and 159
Population Apoptotic (%) [3]: 9.09% and 12.78%
Population Fragmented Nuclei (%) [3]: 2.28% and 0.53%
Population Healthy Nuclei (%) [3]: 72.62% and 29.1%
Population Hoechst High Intensity Objects (%) [3]: 0.19% and 0%
Population Membrane Permeable-Phenotype (%) [3]: 1.05% and 0%
Population Mitochondria Different-Phenotype (%) [3]: 12.3% and 16.36%
Population Mitotic Cells (%) [3]: 90.91% and 87.22%
Population Normal (%) [3]: 99.81% and 100%
Population Pyknosed Nuclei (%) [3]: 25.1% and 70.37%
Population Tubulin-Different-Phenotype (%) [3]: 11.78% and 10.91%
Total Cell Count [3]: 527 and 189
Population Apoptotic (%) [4]: 21.1% and 18.35%
Population Fragmented Nuclei (%) [4]: 2.28% and 2.25%
Population Healthy Nuclei (%) [4]: 75.1% and 36.52%
Population Hoechst High Intensity Objects (%) [4]: 0.21% and 2.73%
Population Membrane Permeable-Phenotype (%) [4]: 0.83% and 1.54%
Population Mitochondria Different-Phenotype (%) [4]: 12.15% and 7.69%
Population Mitotic Cells (%) [4]: 78.9% and 81.65%
Population Normal (%) [4]: 99.79% and 97.27%
Population Pyknosed Nuclei (%) [4]: 22.61% and 61.24%
Population Tubulin-Different-Phenotype (%) [4]: 3.04% and 9.23%
Total Cell Count [4]: 483 and 183
Population Apoptotic (%) [5]: 9.63% and 18.42%
Population Fragmented Nuclei (%) [5]: 3.24% and 1.21%
Population Healthy Nuclei (%) [5]: 87.05% and 68.15%
Population Hoechst High Intensity Objects (%) [5]: 0% and 0.8%
Population Membrane Permeable-Phenotype (%) [5]: 4.96% and 1.78%
Population Mitochondria Different-Phenotype (%) [5]: 11.57% and 23.67%
Population Mitotic Cells (%) [5]: 90.37% and 81.58%
Population Normal (%) [5]: 100% and 99.2%
Population Fragmented Nuclei (%) [6]: 2.8% and 1.44%
Population Healthy Nuclei (%) [6]: 87.9% and 66.19%
Population Hoechst High Intensity Objects (%) [6]: 0.07% and 0%
Population Membrane Permeable-Phenotype (%) [6]: 1.34% and 0.54%
Population Mitochondria Different-Phenotype (%) [6]: 8.23% and 21.74%
Population Mitotic Cells (%) [6]: 96.03% and 80%
Population Normal (%) [6]: 99.93% and 100%

CC1(COc2ccc3c(c2)ncn3-c2ccc3cccc(N4CCC(N)CC4)c3n2)COC1 [CRENOLANIB]
Population Apoptotic (%) [1]: 58% and 34%
Population Fragmented Nuclei (%) [1]: 14% and 10%
Population Healthy Nuclei (%) [1]: 79% and 80%
Population Hoechst High Intensity Objects (%) [1]: 3% and 6%
Population Membrane Permeable-Phenotype (%) [1]: 2% and 1%
Population Mitochondria Different-Phenotype (%) [1]: 23% and 51%
Population Mitotic Cells (%) [1]: 41% and 65%
Population Normal (%) [1]: 96% and 93%
Population Pyknosed Nuclei (%) [1]: 6% and 8%
Population Tubulin-Different-Phenotype (%) [1]: 46% and 51%
Total Cell Count [1]: 412 and 332
Population Apoptotic (%) [2]: 69% and 55%
Population Fragmented Nuclei (%) [2]: 67% and 64%
Population Healthy Nuclei (%) [2]: 13% and 17%
Population Hoechst High Intensity Objects (%) [2]: 67% and 69%
Population Membrane Permeable-Phenotype (%) [2]: 0%
Population Mitochondria Different-Phenotype (%) [2]: 84% and 90%
Population Mitotic Cells (%) [2]: 30% and 45%
Population Normal (%) [2]: 32% and 30%
Population Pyknosed Nuclei (%) [2]: 18% and 17%
Population Tubulin-Different-Phenotype (%) [2]: 68% and 50%
Total Cell Count [2]: 423 and 376
Population Apoptotic (%) [3]: 29% and 45%
Population Fragmented Nuclei (%) [3]: 20% and 15%
Population Healthy Nuclei (%) [3]: 66% and 73%
Population Hoechst High Intensity Objects (%) [3]: 2% and 6%
Population Membrane Permeable-Phenotype (%) [3]: 2% and 1%
Population Mitochondria Different-Phenotype (%) [3]: 22% and 33%
Population Mitotic Cells (%) [3]: 70% and 54%
Population Normal (%) [3]: 97% and 93%
Population Pyknosed Nuclei (%) [3]: 12% and 11%
Population Tubulin-Different-Phenotype (%) [3]: 23% and 35%
Total Cell Count [3]: 547 and 415
Population Apoptotic (%) [4]: 72%
Population Fragmented Nuclei (%) [4]: 60% and 69%
Population Healthy Nuclei (%) [4]: 16% and 15%
Population Hoechst High Intensity Objects (%) [4]: 56% and 63%
Population Membrane Permeable-Phenotype (%) [4]: 0%
Population Mitochondria Different-Phenotype (%) [4]: 89% and 94%
Population Mitotic Cells (%) [4]: 27%
Population Normal (%) [4]: 43% and 36%
Population Pyknosed Nuclei (%) [4]: 23% and 14%
Population Tubulin-Different-Phenotype (%) [4]: 92% and 73%
Total Cell Count [4]: 394 and 334
Population Apoptotic (%) [5]: 29% and 47%
Population Fragmented Nuclei (%) [5]: 19% and 23%
Population Healthy Nuclei (%) [5]: 72% and 70%
Population Hoechst High Intensity Objects (%) [5]: 1%
Population Membrane Permeable-Phenotype (%) [5]: 1%
Population Mitochondria Different-Phenotype (%) [5]: 17% and 21%
Population Mitotic Cells (%) [5]: 70% and 52%
Population Normal (%) [5]: 98%
Population Pyknosed Nuclei (%) [5]: 7% and 6%
Population Tubulin-Different-Phenotype (%) [5]: 10% and 14%
Total Cell Count [5]: 844 and 639
Population Apoptotic (%) [6]: 86% and 84%
Population Fragmented Nuclei (%) [6]: 51% and 47%
Population Healthy Nuclei (%) [6]: 17% and 22%
Population Hoechst High Intensity Objects (%) [6]: 41% and 49%
Population Membrane Permeable-Phenotype (%) [6]: 0%
Population Mitochondria Different-Phenotype (%) [6]: 97% and 96%
Population Mitotic Cells (%) [6]: 13% and 15%
Population Normal (%) [6]: 59% and 50%
Population Pyknosed Nuclei (%) [6]: 30%
Population Tubulin-Different-Phenotype (%) [6]: 95% and 96%
Total Cell Count [6]: 400 and 298
